For series [1], the system named is Rattus norvegicus. In words: Mean Chlorine excretion in rats when compound administered at 40 mg/kg po and vehicle dosed at 157.94 umol/kg. The note with it: in vivo. Details: dose 40 mg/kg, route oral. It counts as ADME, organism-based. In a few lines: (§1)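 Male Sprague-Dawley rats (HC/CFY, 175-200 g), no food or water for 18 h before and during the test. Single gavage dose (2.5-160 mg/kg; vehicle 1% carboxymethyl cellulose/0.1% Tween 80, 0.5 mL/100 g bw), then distilled water 2.5 mL/100 g bw po. Individual metabolic cages, 6 h urine. K+ by flame photometry, Cl- colorimetric, as mequiv/6 h/kg bw; unpaired Student t-test vs control.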

Series [2] deals with Rattus norvegicus. In words: Mean urinary output in rats when compound administered at 5 mg/kg po and vehicle dosed at 19.74 umol/kg. It is filed as ADME, organism-based, Urine. Particulars: in vivo. The arrangement: dose 5 mg/kg, route oral. In a few lines: (§2)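 Water-loaded male Sprague-Dawley rats (HC/CFY, 175-200 g) fasted and without water for 18 h. Oral gavage of 2.5-160 mg/kg in 1% CMC with 0.1% Tween 80, then distilled water 2.5 mL/100 g po. Urine collected 6 h in metabolic cages, mean output in mL/6 h/kg bw. Unpaired Student t-test against vehicle; dose-response by linear regression.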

Series [3] deals with Rattus norvegicus. In words: Urinary sodium 4 hr after the compound was administered 125 mg/kg po in rat. Details: dose 125 mg/kg, route oral. It counts as ADME, organism-based, Urine. The note with it: in vivo. In a few lines: (§3)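 Onset and duration study in fasted, water-loaded male Sprague-Dawley rats housed two per metabolic cage, six pairs per group. Single oral dose given, then water 2.5 mL/100 g po. Urine volume and sodium (flame photometry) measured over 0-1, 1-2, 2-3, 3-4 and 4-6 h intervals. Mean values compared with vehicle by Student t-test.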

Series [4] concerns Rattus norvegicus. In words: Post dosing time interval of maximum activity. It counts as functional. In a few lines: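 Interval of peak activity taken from timed urine collections (0-1, 1-2, 2-3, 3-4, 4-6 h) after a single oral dose in water-loaded fasted rats, […]. Urine volume and Na+ excretion followed over time.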
Series [5] has as its system Rattus norvegicus. In words: Urinary sodium 2 hr after the compound was administered 125 mg/kg po in rat. It counts as ADME, organism-based, Urine. Details: dose 125 mg/kg, route oral. The note with it: in vivo. In a few lines:
as §3

In series [6] the test system is Rattus norvegicus. In words: Mean urinary output in rats when compound administered at 10 mg/kg po and vehicle dosed at 39.48 umol/kg. It is filed as ADME, organism-based, Urine. Particulars: in vivo. Details: dose 10 mg/kg, route oral. An outline of the steps:
as §2

Series [7] concerns Rattus norvegicus. In words: Mean Chlorine excretion in rats when compound administered at 10 mg/kg po and vehicle dosed at 39.48 umol/kg. It is filed as ADME, organism-based. The arrangement: dose 10 mg/kg, route oral. The note with it: in vivo. An outline of the steps: as §1
In series [8] the test system is Rattus norvegicus. In words: Mean potassium excretion in rats when compound administered at 10 mg/kg po and vehicle dosed at 39.48 umol/kg. The arrangement: dose 10 mg/kg, route oral. It is filed as ADME, organism-based. The note with it: in vivo. An outline of the steps: as §1
The test system of series [9] is Rattus norvegicus. In words: Mean sodium excretion in rats when compound administered at 0 mg/kg po and vehicle dosed at 0 umol/kg. It is filed as ADME, organism-based. Details: dose 0 mg/kg, route oral. Particulars: in vivo. An outline of the steps: (§4)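 Male Sprague-Dawley rats (HC/CFY, 175-200 g) fasted and water-deprived 18 h before and during the test. Dosed by gavage at 2.5-160 mg/kg in 1% carboxymethyl cellulose/0.1% Tween 80, 0.5 mL/100 g bw. Immediately hydrated with water (2.5 mL/100 g bw, po). Urine collected 6 h in metabolic cages; Na+ and K+ by flame photometry; mean mequiv/6 h/kg bw; nonpaired Student t-test.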

For series [10], the system named is Rattus norvegicus. In words: Mean urinary output in rats when compound administered at 80 mg/kg po and vehicle dosed at 315.88 umol/kg. It is filed as ADME, organism-based, Urine. The note with it: in vivo. The arrangement: dose 80 mg/kg, route oral. In a few lines:
as §2

For series [11], the system named is Rattus norvegicus. In words: Mean Chlorine excretion in rats when compound administered at 160 mg/kg po and vehicle dosed at 631.76 umol/kg. It is filed as ADME, organism-based. The arrangement: dose 160 mg/kg, route oral. The note with it: in vivo. An outline of the steps: as §1
The species entered for series [12] is Rattus norvegicus. In words: Dose required to produce increase in 50 % in urine production vs control groups. It is filed as functional. An outline of the steps:
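Male Sprague-Dawley rats (HC/CFY, 175-200 g), fasted and water-deprived 18 h before and during the test. Compound dosed by gavage in 1% carboxymethyl cellulose/0.1% Tween 80, then water load 2.5 mL/100 g bw po. Urine collected 6 h in metabolic cages; Na+ by flame photometry. Effective doses vs vehicle controls derived by linear regression of dose-response data.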

The test system of series [13] is Rattus norvegicus. In words: Mean potassium excretion in rats when compound administered at 5 mg/kg po and vehicle dosed at 19.74 umol/kg. It counts as ADME, organism-based. Details: dose 5 mg/kg, route oral. Particulars: in vivo. In a few lines:
as §4

Series [14] concerns Rattus norvegicus. In words: Volume of urine 6 hr after the compound was administered 125 mg/kg po in rat. It is filed as ADME, organism-based. The arrangement: dose 125 mg/kg, route oral. The note with it: in vivo. An outline of the steps: (§5)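 Onset/duration protocol: male Sprague-Dawley rats (HC/CFY, 175-200 g), food and water withdrawn for 18 h before and during the test. Single gavage dose in 1% carboxymethyl cellulose/0.1% Tween 80 (0.5 mL/100 g bw), then distilled water load (2.5 mL/100 g bw po). Two rats per metabolic cage, six pairs per group. Urine collected at 0-1, 1-2, 2-3, 3-4 and 4-6 h; Na+ by flame photometry. Vehicle controls; nonpaired Student t-test.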

Series [15] relates to Rattus norvegicus. In words: Mean sodium excretion in rats when compound administered at 5 mg/kg po and vehicle dosed at 19.74 umol/kg. It is filed as ADME, organism-based. Details: dose 5 mg/kg, route oral. The note with it: in vivo. An outline of the steps: as §4
Series [16] relates to Rattus norvegicus. In words: Mean sodium excretion in rats when compound administered at 2.5 mg/kg po and vehicle dosed at 9.87 umol/kg. The note with it: in vivo. The arrangement: dose 2.5 mg/kg, route oral. It is filed as ADME, organism-based. An outline of the steps: as §4
Series [17] relates to Rattus norvegicus. In words: Mean potassium excretion in rats when compound administered at 2.5 mg/kg po and vehicle dosed at 9.87 umol/kg. It counts as ADME, organism-based. Details: dose 2.5 mg/kg, route oral. Particulars: in vivo. In a few lines: as §1
Series [18] deals with Rattus norvegicus. In words: Mean sodium excretion in rats when compound administered at 80 mg/kg po and vehicle dosed at 315.88 umol/kg. It is filed as ADME, organism-based. The arrangement: dose 80 mg/kg, route oral. The note with it: in vivo. An outline of the steps:
as §4

Series [19] has as its system Rattus norvegicus. In words: Mean potassium excretion in rats when compound administered at 20 mg/kg po and vehicle dosed at 78.97 umol/kg. Details: dose 20 mg/kg, route oral. Particulars: in vivo. It counts as ADME, organism-based. In a few lines:
as §1

Series [20] deals with Rattus norvegicus. In words: Mean urinary output in rats when compound administered at 0 mg/kg po and vehicle dosed at 0 umol/kg. Details: dose 0 mg/kg, route oral. It counts as ADME, organism-based, Urine. The note with it: in vivo. In a few lines:
as §2

Series [21] deals with Rattus norvegicus. In words: Mean sodium excretion in rats when compound administered at 20 mg/kg po and vehicle dosed at 78.97 umol/kg. It counts as ADME, organism-based. The arrangement: dose 20 mg/kg, route oral. Particulars: in vivo. In a few lines:
as §4

Series [22] relates to Rattus norvegicus. In words: Volume of urine 2 hr after the compound was administered 125 mg/kg po in rat. The arrangement: dose 125 mg/kg, route oral. Particulars: in vivo. It counts as ADME, organism-based. In a few lines: as §5
Series [23] concerns Rattus norvegicus. In words: Mean Chlorine excretion in rats when compound administered at 5 mg/kg po and vehicle dosed at 19.74 umol/kg. It is filed as ADME, organism-based. Details: dose 5 mg/kg, route oral. The note with it: in vivo. An outline of the steps:
as §1

In the case of `Nc1nc(N)c2nc(-c3ccccc3)c(N)nc2n1`, the Cl- in the series on Rattus norvegicus [1] is 2.83 m equiv 6hr-1 kg-1 (body weight)-1; in the series with Rattus norvegicus [7], 1.89 m equiv 6hr-1 kg-1 (body weight)-1; in the series with Rattus norvegicus [11] it was 3.05 m equiv 6hr-1 kg-1 (body weight)-1; in the series on Rattus norvegicus [23], 1.55 m equiv 6hr-1 kg-1 (body weight)-1. Further, the V is on record as 30.19 ml 6hr-1 (kg of body weight)-1 in the series with Rattus norvegicus [2], 31.13 ml 6hr-1 (kg of body weight)-1 in the series with Rattus norvegicus [6], 44.92 ml 6hr-1 (kg of body weight)-1 with Rattus norvegicus [10] and 24.94 ml 6hr-1 (kg of body weight)-1 in the series with Rattus norvegicus [20]. The entries for the “Urinary Na+” value with Rattus norvegicus [3] and with Rattus norvegicus [5] were 0.15 m equiv and 0.16 m equiv, respectively. The compound also returned a Time in the series with Rattus norvegicus [4] of 6 h. Further, the K with Rattus norvegicus [8] is 0.18 m equiv 6hr-1 kg-1 (body weight)-1; in the series on Rattus norvegicus [13], 0.19 m equiv 6hr-1 kg-1 (body weight)-1; in the series on Rattus norvegicus [17], 0.32 m equiv 6hr-1 kg-1 (body weight)-1; with Rattus norvegicus [19] it was 0.16 m equiv 6hr-1 kg-1 (body weight)-1. The Na with Rattus norvegicus [9] is on record as 0.58 m equiv 6hr-1 kg-1 (body weight)-1; in the series with Rattus norvegicus [15] it was 2.28 m equiv 6hr-1 kg-1 (body weight)-1; in the series with Rattus norvegicus [16], 1.69 m equiv 6hr-1 kg-1 (body weight)-1; with Rattus norvegicus [18] it was 3.37 m equiv 6hr-1 kg-1 (body weight)-1; in the series on Rattus norvegicus [21], 2.42 m equiv 6hr-1 kg-1 (body weight)-1. In the series filed under Rattus norvegicus [12], this compound showed an ED50 of 34.5 mg/kg. In addition, the Urine volume was determined as 4.36 mL in the series on Rattus norvegicus [14] and 3.2 mL in the series with Rattus norvegicus [22].

What is called ED50 is the midpoint of the dose-response relation.

Source of the values: ChEMBL document CHEMBL1125330, “N-substituted pyrazino[2,3-c][1,2,6]thiadiazine 2,2-dioxides. A new class of diuretics” (J Med Chem, 1992).
